Active and inactive are the calls of the source. The rule behind the calls is not given here.

Assay [1] has as its target T1, Suppressor of tumorigenicity 14 protein (Homo sapiens) (UniProt Q9Y5Y6).
T1 sequence (whole entry): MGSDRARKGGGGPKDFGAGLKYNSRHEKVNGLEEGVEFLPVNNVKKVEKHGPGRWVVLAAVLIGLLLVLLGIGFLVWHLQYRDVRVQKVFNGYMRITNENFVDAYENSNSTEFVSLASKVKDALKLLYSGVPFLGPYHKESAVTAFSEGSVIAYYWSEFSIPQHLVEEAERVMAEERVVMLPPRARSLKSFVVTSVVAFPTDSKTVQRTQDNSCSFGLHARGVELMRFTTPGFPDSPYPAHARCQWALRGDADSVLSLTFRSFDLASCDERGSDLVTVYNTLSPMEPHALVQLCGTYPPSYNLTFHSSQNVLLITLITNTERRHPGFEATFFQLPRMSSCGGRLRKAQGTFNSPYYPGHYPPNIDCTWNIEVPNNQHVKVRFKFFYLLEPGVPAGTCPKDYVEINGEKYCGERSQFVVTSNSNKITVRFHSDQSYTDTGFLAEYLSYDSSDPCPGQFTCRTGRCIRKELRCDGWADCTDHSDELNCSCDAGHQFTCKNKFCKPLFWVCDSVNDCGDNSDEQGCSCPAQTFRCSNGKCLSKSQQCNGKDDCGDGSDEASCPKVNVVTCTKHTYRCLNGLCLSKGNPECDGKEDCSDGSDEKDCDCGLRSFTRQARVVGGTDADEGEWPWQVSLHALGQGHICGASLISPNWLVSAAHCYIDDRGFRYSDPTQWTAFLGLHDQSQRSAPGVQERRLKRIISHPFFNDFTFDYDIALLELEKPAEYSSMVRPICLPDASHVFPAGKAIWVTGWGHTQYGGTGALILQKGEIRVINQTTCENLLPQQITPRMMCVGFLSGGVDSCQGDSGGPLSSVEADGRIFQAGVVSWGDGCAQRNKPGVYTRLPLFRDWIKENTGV
The assay is described as follows: Inhibition of matriptase (unknown origin) using BOC-QAR-AMC as substrate at 10 uM after 15 mins by fluorescence assay relative to control. In outline: (§1)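 Panel of ten serine proteases; percent inhibition read at compound concentrations of 1 µM and 10 µM, each value the mean of 2 experiments.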

Assay [2] addresses T2, Neutrophil elastase (Homo sapiens) (UniProt P08246).
T2 sequence (whole entry): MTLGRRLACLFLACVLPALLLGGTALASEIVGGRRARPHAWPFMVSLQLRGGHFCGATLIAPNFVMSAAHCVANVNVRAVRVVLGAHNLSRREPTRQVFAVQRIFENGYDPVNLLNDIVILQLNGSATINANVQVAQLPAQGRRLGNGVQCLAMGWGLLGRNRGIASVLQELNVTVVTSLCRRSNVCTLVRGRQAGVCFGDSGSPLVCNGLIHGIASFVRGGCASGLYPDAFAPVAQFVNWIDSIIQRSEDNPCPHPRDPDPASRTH
The assay is described as follows: Inhibition of elastase (unknown origin) at 10 uM relative to control. A digest of the protocol: as §1

Assay [3] concerns the target Dipeptidyl peptidase 4 (Homo sapiens) (UniProt P27487). The assay is described as follows: Inhibition of recombinant full length human dipeptidyl peptidase 4 using GP-AMC as substrate at 1 uM after 10 mins by fluorescence spectrophotometric method relative to control. In outline:
as §1

The target in assay [4] is T2, Neutrophil elastase (Homo sapiens). The assay is described as follows: Inhibition of human ELA2 using N-MeOSuc-Ala-Ala-Pro-Val-pNA as substrate at 1 uM after 60 mins by spectrophotometric method relative to control. In outline:
as §1

The next assay concerns the target Trypsin (Homo sapiens) (UniProt P07477+P07478+P35030). Description: Inhibition of human trypsin using Z-Gly-Pro-Arg-AMC as substrate at 10 uM after 60 mins by fluorescence spectrophotometric method relative to control. The assay is classed as protein assay. In outline:
as §1

A further assay has as its target Serine protease hepsin (Homo sapiens, UniProt P05981). Description: Inhibition of doxycycline induced Hepsin in human MCF10A cells assessed as prevention in loss of HAI-1 level at 10 uM preincubated for 30 mins followed by doxycycline addition measured after 6 hrs by Immunoblot assay. Format: cell-based. In outline:
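MCF10A-Indu20-hepsin cells (Dox-inducible hepsin) pretreated 30 min with compound or DMSO, then hepsin induced with 100 ng/mL doxycycline for 6 h; HAI-1 protein scored by immunoblot.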
(In general: A western blot detects proteins with antibodies after separation by electrophoresis.)

For another assay, the target named is T3, Chymase (Homo sapiens) (UniProt P23946).
T3 sequence (whole entry): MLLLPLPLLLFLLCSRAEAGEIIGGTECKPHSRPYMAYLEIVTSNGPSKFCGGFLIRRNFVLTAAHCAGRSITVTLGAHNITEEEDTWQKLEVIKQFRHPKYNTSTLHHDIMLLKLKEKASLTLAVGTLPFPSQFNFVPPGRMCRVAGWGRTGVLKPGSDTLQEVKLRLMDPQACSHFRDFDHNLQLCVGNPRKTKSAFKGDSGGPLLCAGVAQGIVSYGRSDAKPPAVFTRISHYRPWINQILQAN
Description: Inhibition of human chymase using Suc-Ala-Ala-Pro-Phe-AMC as substrate at 10 uM after 120 mins by fluorescence spectrophotometric method relative to control. In outline:
as §1

The target of assay [5] is T4, Hepatocyte growth factor activator serine protease (Homo sapiens) (UniProt Q04756).
T4 sequence (whole entry): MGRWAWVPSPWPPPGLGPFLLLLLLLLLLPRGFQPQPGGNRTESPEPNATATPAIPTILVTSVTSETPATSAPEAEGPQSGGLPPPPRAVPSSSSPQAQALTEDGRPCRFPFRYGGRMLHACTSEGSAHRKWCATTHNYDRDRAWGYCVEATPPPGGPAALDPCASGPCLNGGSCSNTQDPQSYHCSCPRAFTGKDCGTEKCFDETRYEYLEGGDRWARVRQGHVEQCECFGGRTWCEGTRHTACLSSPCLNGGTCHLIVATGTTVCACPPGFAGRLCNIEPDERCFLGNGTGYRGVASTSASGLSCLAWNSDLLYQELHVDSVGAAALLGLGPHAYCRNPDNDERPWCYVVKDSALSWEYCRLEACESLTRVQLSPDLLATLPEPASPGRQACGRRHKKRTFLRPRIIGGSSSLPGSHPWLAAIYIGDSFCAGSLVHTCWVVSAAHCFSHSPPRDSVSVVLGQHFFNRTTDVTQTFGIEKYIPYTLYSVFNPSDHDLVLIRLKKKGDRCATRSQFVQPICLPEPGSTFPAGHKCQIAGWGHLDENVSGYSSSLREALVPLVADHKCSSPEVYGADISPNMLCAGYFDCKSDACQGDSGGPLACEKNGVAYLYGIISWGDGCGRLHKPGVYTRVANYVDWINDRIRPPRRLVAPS
The assay is described as follows: Inhibition of C-terminal 10-His tagged recombinant human HGFA (Gln36 to Ser655 residues) expressed in mouse […] cells 1 uM after 15 mins by fluorescence assay relative to control. The assay is classed as cell-based.

In assay [6] the target is T2, Neutrophil elastase (Homo sapiens). Description: Inhibition of elastase (unknown origin) at 1 uM relative to control. A digest of the protocol: as §1
In assay [7] the target is Coagulation factor X (Homo sapiens) (UniProt P00742). The assay is described as follows: Inhibition of factor 10a (unknown origin) at 1 uM after 15 mins by fluorescence assay relative to control. A digest of the protocol:
as §1

Assay [8] concerns the target Plasma kallikrein (Homo sapiens) (UniProt P03952). Description: Inhibition of human plasma kallikrein using H-D-Pro-Phe-Arg-pNA as substrate at 10 uM after 30 mins by spectrophotometric method relative to control. A digest of the protocol: as §1

Sequence of Serine protease hepsin (P05981 1-162 limits assumed): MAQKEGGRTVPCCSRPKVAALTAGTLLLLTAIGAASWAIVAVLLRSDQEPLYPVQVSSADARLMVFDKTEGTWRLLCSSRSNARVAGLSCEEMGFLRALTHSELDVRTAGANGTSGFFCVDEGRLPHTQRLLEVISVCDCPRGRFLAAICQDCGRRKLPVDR
Sequence of Serine protease hepsin (P05981 163-417 limits assumed): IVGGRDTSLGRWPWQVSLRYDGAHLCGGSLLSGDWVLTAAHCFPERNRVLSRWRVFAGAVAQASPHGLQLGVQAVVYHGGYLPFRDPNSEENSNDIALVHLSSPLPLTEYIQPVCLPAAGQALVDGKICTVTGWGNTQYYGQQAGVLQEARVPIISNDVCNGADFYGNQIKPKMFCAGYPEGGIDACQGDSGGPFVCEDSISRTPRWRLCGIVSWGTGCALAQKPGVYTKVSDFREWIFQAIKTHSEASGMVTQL
Sequence of Dipeptidyl peptidase 4 (Homo sapiens) (P27487 whole entry, looked up): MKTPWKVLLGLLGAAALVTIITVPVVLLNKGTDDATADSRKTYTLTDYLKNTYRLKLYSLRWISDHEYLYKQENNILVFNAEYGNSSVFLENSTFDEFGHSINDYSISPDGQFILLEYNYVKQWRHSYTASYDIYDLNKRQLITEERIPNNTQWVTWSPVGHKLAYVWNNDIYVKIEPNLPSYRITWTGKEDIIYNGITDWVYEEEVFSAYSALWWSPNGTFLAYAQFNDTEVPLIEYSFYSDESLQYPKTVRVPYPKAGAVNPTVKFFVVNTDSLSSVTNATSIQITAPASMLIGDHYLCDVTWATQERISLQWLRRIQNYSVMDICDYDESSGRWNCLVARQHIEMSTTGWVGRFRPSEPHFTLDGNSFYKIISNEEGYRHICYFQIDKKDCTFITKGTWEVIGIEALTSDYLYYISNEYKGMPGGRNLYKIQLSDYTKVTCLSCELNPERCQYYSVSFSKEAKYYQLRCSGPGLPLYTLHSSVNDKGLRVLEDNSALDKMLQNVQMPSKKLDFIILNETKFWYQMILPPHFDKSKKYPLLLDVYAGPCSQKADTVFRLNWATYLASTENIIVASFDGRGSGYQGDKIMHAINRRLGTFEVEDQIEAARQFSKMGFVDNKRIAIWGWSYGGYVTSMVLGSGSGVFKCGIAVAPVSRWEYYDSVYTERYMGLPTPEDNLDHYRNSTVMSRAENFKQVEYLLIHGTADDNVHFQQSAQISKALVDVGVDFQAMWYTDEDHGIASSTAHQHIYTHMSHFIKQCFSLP
Sequence of Coagulation factor X (Homo sapiens) (P00742 41-179 limits assumed): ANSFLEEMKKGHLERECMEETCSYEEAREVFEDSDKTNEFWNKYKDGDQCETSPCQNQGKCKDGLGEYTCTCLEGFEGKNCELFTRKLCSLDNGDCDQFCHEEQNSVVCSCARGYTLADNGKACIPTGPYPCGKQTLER
Sequence of Coagulation factor X (Homo sapiens) (P00742 235-488 limits assumed): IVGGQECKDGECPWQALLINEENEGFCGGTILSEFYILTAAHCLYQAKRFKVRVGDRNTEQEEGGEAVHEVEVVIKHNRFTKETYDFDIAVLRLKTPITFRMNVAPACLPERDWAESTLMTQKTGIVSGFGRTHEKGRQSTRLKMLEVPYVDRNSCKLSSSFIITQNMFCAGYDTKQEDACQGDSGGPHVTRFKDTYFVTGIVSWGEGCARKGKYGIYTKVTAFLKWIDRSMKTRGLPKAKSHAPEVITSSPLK
Sequence of Plasma kallikrein (Homo sapiens) (P03952 20-390 limits assumed): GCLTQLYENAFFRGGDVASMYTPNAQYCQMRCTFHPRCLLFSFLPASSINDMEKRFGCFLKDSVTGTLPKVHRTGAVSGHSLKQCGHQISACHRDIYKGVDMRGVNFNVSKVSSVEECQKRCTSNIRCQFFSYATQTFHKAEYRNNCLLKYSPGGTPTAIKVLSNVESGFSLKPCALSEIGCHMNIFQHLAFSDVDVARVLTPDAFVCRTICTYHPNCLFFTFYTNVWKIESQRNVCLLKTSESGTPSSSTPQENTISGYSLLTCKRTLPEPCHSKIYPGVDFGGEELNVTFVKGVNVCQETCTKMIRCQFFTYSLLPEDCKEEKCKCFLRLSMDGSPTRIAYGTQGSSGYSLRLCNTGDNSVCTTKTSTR
Sequence of Plasma kallikrein (Homo sapiens) (P03952 391-638 limits assumed): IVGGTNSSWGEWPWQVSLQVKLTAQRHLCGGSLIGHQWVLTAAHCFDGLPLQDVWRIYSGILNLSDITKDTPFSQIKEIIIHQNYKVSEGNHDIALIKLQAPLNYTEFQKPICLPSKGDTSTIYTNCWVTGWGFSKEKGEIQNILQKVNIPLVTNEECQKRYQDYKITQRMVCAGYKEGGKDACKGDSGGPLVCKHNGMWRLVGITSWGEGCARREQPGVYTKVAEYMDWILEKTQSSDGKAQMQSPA

In general, inhibition refers to the drop in the measured response relative to a control, in per cent. For the molecule `N=C(N)c1ccc(NC(=O)[C@H](NS(=O)(=O)c2ccc(F)cc2)C2CCCCC2)cc1`, the inhibition in assay [1] is below 10%; in [2], below 10%; in [3], below 10%; in assay [4], below 10%; against Trypsin (Homo sapiens) it was 97%; at Chymase (Homo sapiens) it was below 10%. The inhibition was 10% in assay [5], below 10% in [6], below 10% in assay [7] and 34% in assay [8]. In addition, on Serine protease hepsin, the inhibition result is “inactive”.
Regarding `Cc1ccc(S(=O)(=O)N[C@@H](C(=O)Nc2ccc(C(=N)N)cc2)c2ccccc2)cc1`, the inhibition in assay [1] is below 10%; in assay [2] it was below 10%; in [3], below 10%; in assay [4], below 10%; at Trypsin (Homo sapiens) it was 93%; against Chymase (Homo sapiens), below 10%. In addition, the inhibition was 16% in [5], below 10% in [6], below 10% in assay [7] and 85% in [8]. In addition, the inhibition result at Serine protease hepsin was “Active”.
Regarding `Cc1ccc(S(=O)(=O)N[C@@H](C(=O)Nc2ccc(C(=N)N)cc2)C2CCCCC2)cc1`, the inhibition in [1] was below 10%; in [2] it was below 10%; in [3], below 10%; in assay [4] it was below 10%; on Trypsin (Homo sapiens), 96%; at Chymase (Homo sapiens), below 10%. For the same molecule, the inhibition was 18% in assay [5], below 10% in [6], below 10% in assay [7] and 29% in assay [8]. In addition, on Serine protease hepsin, the inhibition entry was “inactive”.

These data come from ChEMBL document CHEMBL4118144, “Design, Synthesis, and Testing of Potent, Selective Hepsin Inhibitors via Application of an Automated Closed-Loop Optimization Platform” (J Med Chem, 2018).
